According to PMC4536915 (Nature chemical biology, 2015):
Values joined by “and” are separate entries in the source; they are usually repeats but may differ in a detail not shown here. Equal entries are not always repeated.

Experiments:
P. aeruginosa PAO1 [1] = test: MIC by broth microdilution, wild-type strain; type: cell-based, Pseudomonas aeruginosa; conditions: 24 h, 37 °C; listed as F
[2] = tested on: P. aeruginosa PAO1 MexABCDXY− (N150); test: MIC by broth microdilution, efflux-deficient strain; type: cell-based, Pseudomonas aeruginosa; conditions: 24 h, 37 °C; listed as F
P. aeruginosa cells = test: Killing kinetics; type: cell-based, Pseudomonas aeruginosa; conditions: 37°C; linear regression after 1 hr lag
P. aeruginosa PAO1 [3] = test: In vitro post-antibiotic effect; type: cell-based, Pseudomonas aeruginosa; conditions: 1 h exposure, 1:1000 dilution
Outline: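 Drug removed by 1:1000 dilution into pre-warmed medium. Regrowth at 37 °C counted immediately and hourly for 8 h (detection limit 1 log10 CFU/mL). Triplicate independent occasions; mechanistic PD model fitted.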

[4] = Plasma protein binding, equilibrium dialysis, mouse; type: in vitro ADME; conditions: 50 μM
[5] = Plasma protein binding, equilibrium dialysis, human; type: in vitro ADME; conditions: 50 μM
[6] = tested on: P. aeruginosa strain PAO1; test: Neutropenic mouse thigh infection model, single dose time course; type: in vivo, CD-1 mice; conditions: resistance emergence test

## COc1ccc(-c2ccn(CC[C@](C)(C(=O)NO)S(C)(=O)=O)c(=O)c2)c(F)c1 [Compound 6]
P. aeruginosa PAO1 [1]
  P.ae MIC PAO1: 0.25 μg/ml and 0.61 μM
[2]
  P.ae MIC PAO1 MexABCDXY−: 0.0075 μg/ml and 0.018 μM
P. aeruginosa cells
  maximum killing rate: 2.8 log10 CFU/hr
P. aeruginosa PAO1 [3]
  PAE at 4x MIC: 1.26 h
  PAE at 8x MIC: 1.67 h
  PAE at 16x MIC: 1.93 h
[4]
  free fraction (fu): 0.41
[5]
  free fraction (fu): 0.28
[6]
  CFU from 24 h timepoints on selective media (4× MIC): no CFU were obtained
